Test results: ChEMBL document CHEMBL3352010, “Synthesis and Pharmacology of a Novel κ Opioid Receptor (KOR) Agonist with a 1,3,5-Trioxazatriquinane Skeleton” (ACS Med Chem Lett, 2014)

How the values were obtained:
[1] = target: Delta-type opioid receptor (Mus musculus, UniProt P32300); assay: Displacement of [3H]DPDPE from delta opioid receptor in mouse whole brain without cerebellum
Mu-type opioid receptor = Mu-type opioid receptor (Mus musculus, UniProt P42866); assay: Displacement of [3H]DAMGO from mu opioid receptor in mouse whole brain without cerebellum
[2] = target: Kappa-type opioid receptor (Cavia porcellus, UniProt P41144); assay: Displacement of [3H]U69593 from kappa opioid receptor in guinea pig cerebellum
[3] = target: T1, Delta-type opioid receptor (Homo sapiens, UniProt P41143); assay: Agonist activity at human delta opioid receptor expressed in CHO cells assessed as stimulation of [35S]-GTPgammaS binding; format: functional, cell-based
[4] = target: T2, Kappa-type opioid receptor (Homo sapiens, UniProt P41145); assay: Agonist activity at human kappa opioid receptor expressed in CHO cells assessed as stimulation of [35S]-GTPgammaS binding; format: functional, cell-based
Mus musculus = assay: Analgesic activity in sc dosed mouse assessed as inhibition of acetic acid-induced writhing response treated 15 mins before acetic acid challenge measured after 10 mins; format: functional
Summary of the method: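 Test agent given s.c. to mice; 15 min later, 0.6% acetic acid i.p. at 10 mL/kg. After a 10 min delay, abdominal constrictions were counted over the next 10 min. 8 mice per group; group means ± SEM; ED50 taken from the dose-response. Statistics by one-way ANOVA with Bonferroni test versus vehicle.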

[5] = target: T2, Kappa-type opioid receptor; assay: Agonist activity at human kappa opioid receptor expressed in CHO cells assessed as stimulation of [35S]-GTPgammaS binding relative to U69593; format: functional, cell-based
[6] = target: T1, Delta-type opioid receptor; assay: Agonist activity at human delta opioid receptor expressed in CHO cells assessed as stimulation of [35S]-GTPgammaS binding relative to DPDPE; format: functional, cell-based

T2 sequence (P41145 whole entry): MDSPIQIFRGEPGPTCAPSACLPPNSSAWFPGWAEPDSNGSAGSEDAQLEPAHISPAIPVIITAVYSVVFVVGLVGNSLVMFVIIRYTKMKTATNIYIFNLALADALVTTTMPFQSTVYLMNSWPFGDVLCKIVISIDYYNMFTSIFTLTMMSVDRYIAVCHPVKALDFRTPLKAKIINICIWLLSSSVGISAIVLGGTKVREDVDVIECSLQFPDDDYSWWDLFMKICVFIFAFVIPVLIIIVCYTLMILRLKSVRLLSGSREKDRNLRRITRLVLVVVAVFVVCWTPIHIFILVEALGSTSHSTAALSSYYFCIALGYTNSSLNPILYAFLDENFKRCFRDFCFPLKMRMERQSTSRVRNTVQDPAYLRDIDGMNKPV
Chain of Mu-type opioid receptor (P42866 whole entry): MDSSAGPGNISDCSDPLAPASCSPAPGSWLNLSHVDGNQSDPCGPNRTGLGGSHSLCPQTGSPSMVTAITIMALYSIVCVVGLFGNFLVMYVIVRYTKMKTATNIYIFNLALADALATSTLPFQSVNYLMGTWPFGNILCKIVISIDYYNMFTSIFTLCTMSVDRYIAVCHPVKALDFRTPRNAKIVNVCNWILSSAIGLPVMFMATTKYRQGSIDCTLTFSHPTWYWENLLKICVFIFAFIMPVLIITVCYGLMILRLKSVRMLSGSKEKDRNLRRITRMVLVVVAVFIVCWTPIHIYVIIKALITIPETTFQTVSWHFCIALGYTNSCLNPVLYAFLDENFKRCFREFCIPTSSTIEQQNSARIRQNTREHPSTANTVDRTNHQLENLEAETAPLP
Chain of Delta-type opioid receptor (Mus musculus, UniProt P32300) (P32300 whole entry): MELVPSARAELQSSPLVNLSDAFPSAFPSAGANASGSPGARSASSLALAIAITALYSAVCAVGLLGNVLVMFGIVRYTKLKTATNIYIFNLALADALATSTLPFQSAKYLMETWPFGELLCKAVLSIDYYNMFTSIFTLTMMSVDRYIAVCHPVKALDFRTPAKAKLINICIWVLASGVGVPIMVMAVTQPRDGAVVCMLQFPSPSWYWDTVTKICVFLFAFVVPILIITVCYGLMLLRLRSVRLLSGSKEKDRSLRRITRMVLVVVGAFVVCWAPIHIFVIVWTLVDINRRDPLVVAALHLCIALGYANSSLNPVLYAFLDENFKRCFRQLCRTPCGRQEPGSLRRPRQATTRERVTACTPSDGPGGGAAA
Chain of Kappa-type opioid receptor (Cavia porcellus, UniProt P41144) (P41144 whole entry): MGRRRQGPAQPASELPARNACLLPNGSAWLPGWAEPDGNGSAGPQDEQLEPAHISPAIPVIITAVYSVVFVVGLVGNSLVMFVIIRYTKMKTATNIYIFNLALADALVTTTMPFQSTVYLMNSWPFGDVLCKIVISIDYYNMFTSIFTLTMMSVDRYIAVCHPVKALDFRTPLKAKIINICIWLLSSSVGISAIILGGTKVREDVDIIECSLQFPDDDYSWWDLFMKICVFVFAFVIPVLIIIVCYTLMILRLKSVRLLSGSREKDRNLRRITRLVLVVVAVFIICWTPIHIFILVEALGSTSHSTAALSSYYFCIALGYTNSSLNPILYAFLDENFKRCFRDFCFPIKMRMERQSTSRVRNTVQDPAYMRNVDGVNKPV
T1 sequence (P41143 whole entry): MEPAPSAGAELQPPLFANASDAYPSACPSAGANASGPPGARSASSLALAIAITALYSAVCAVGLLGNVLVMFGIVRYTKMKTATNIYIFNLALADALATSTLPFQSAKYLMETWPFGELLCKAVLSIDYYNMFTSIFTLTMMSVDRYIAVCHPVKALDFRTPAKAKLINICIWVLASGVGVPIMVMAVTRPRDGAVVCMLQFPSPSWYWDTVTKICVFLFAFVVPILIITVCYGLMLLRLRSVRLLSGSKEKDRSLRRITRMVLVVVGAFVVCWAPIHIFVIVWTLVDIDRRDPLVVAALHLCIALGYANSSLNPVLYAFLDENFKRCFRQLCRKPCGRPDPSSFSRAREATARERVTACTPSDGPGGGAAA

SMILES | Ki [1] [nM] | Ki (Mu-type opioid receptor) [nM] | Ki [2] [nM] | also measured
C[C@@]1(c2cccc(O)c2)O[C@@H]2N3[C@H]1O[C@@](C)(c1cccc(O)c1)[C@@H]3O[C@@]2(C)c1cccc(O)c1 (relative stereo) | > 1000 | > 1000 | > 1000 | –
C[C@]1(c2cccc(O)c2)O[C@H]2CO[C@H]3CO[C@@H]1N32 (relative stereo) | > 1000 | > 1000 | > 1000 | –
C[C@@]1(c2cccc(O)c2)O[C@@H]2N3[C@H]1O[C@](C)(c1cccc(O)c1)[C@@H]3O[C@@]2(C)c1cccc(O)c1 (relative stereo) | > 1000 | 652 | 667 | –
COc1cccc([C@@]2(C)O[C@@H]3N4[C@H](CO[C@H]42)O[C@@]3(C)c2cccc(O)c2)c1 (relative stereo) | > 1000 | > 1000 | 52.8 | –
C[C@@]1(c2cccc(O)c2)O[C@H]2CO[C@@H]3N2[C@H]1O[C@]3(C)c1cccc(O)c1 [listing 1 of 2 here] | > 1000 | > 1000 | 4.63 | EC50 [3]: 83.7 nM; EC50 [4]: 50.3 nM; ED50 (Mus musculus): 3.5 mg/kg
C[C@@]1(c2cccc(O)c2)O[C@H]2CO[C@@H]3N2[C@H]1O[C@]3(C)c1cccc(O)c1 (relative stereo) [listing 1 of 2 here] | – | – | – | Emax [5]: 98.2%
COc1cccc([C@]2(C)O[C@H]3CO[C@@H]4N3[C@H]2O[C@]4(C)c2cccc(O)c2)c1 (relative stereo) | > 1000 | > 1000 | > 1000 | –
CC1(c2cccc(O)c2)OC2COC3N2C1OC3(C)c1cccc(O)c1 (stereo not given) | 651 | 293 | > 1000 | –
C[C@@]1(c2cccc(O)c2)O[C@H]2CO[C@H]3CO[C@@H]1N32 (relative stereo) | > 1000 | > 1000 | > 1000 | –
C[C@@]1(c2cccc(O)c2)O[C@@H]2N3[C@H](CO[C@H]31)O[C@]2(C)c1cccc(O)c1 (relative stereo) | > 1000 | > 1000 | > 1000 | –
C[C@@]1(c2cccc(O)c2)O[C@H]2CO[C@@H]3N2[C@H]1O[C@@]3(C)c1cccc(O)c1 (relative stereo) | > 1000 | 735 | 793 | –
C[C@@]1(c2cccc(O)c2)O[C@H]2CO[C@@H]3N2[C@H]1O[C@]3(C)c1cccc(O)c1 [listing 2 of 2 here] | – | – | – | Emax [6]: 23.4%; Emax [5]: 96.8%; Activity (Mus musculus): Dose-dependent effect
C[C@@]1(c2cccc(O)c2)O[C@H]2CO[C@@H]3N2[C@H]1O[C@]3(C)c1cccc(O)c1 (relative stereo) [listing 2 of 2 here] | > 1000 | > 1000 | 6.09 | EC50 [4]: 97.5 nM
C[C@@]1(c2cccc(O)c2)O[C@@H]2N3[C@H]1O[C@](C)(c1cccc(O)c1)[C@@H]3O[C@]2(C)c1cccc(O)c1 (relative stereo) | > 1000 | 928 | > 1000 | –
COc1cccc([C@]2(C)O[C@H]3CO[C@@H]4N3[C@H]2O[C@]4(C)c2cccc(OC)c2)c1 (relative stereo) | > 1000 | > 1000 | > 1000 | –
C[C@]1(c2cccc(O)c2)O[C@H]2CO[C@@H]3N2[C@H]1O[C@]3(C)c1cccc(O)c1 (relative stereo) | > 1000 | > 1000 | > 1000 | –
